In ChEMBL document CHEMBL1121618, “Thymidine phosphorylase. Substrate specificity for 5-substituted 2'-deoxyuridines” (J Med Chem, 1980):

Assay: Ratio of Vmax to that of dThd (Vmax = 0.14)
How it was run: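 Continuous UV assay of phosphorolysis by a dThd phosphorylase preparation. Initial rates were followed at each nucleoside's Δλmax, the wavelength of maximal nucleoside/base absorbance difference determined per substrate, and converted using Δεmax. Nucleoside was varied from 60–320 μM in 0.1 M potassium phosphate (pH 6.0) with limiting enzyme at 25.0 °C. Vmax was expressed relative to dThd in the same assay.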

| Compound | Vmax |
| --- | --- |
| O=c1ccn([C@H]2C[C@H](O)[C@@H](CO)O2)c(=O)[nH]1 | 0.88 |
| C/C=C/c1cn([C@H]2C[C@H](O)[C@@H](CO)O2)c(=O)[nH]c1=O | 0.57 |
| O=c1[nH]c(=O)n([C@H]2C[C@H](O)[C@@H](CO)O2)cc1Cl | 4.2 |
| O=c1[nH]c(=O)n([C@H]2C[C@H](O)[C@@H](CO)O2)cc1F | 3.42 |
| O=Cc1cn([C@H]2C[C@H](O)[C@@H](CO)O2)c(=O)[nH]c1=O | 1.46 |
| O=c1[nH]c(=O)n([C@H]2C[C@H](O)[C@@H](CO)O2)cc1CO | 0.6 |
| O=c1[nH]c(=O)n([C@H]2C[C@H](O)[C@@H](CO)O2)cc1C(F)(F)F | 8.53 |
| O=c1[nH]c(=O)n([C@H]2C[C@H](O)[C@@H](CO)O2)cc1I | 3.85 |
| Cc1cn([C@H]2C[C@H](O)[C@@H](CO)O2)c(=O)[nH]c1=O | 1 |
| O=c1[nH]c(=O)n([C@H]2C[C@H](O)[C@@H](CO)O2)cc1Br | 3.51 |
| CCc1cn([C@H]2C[C@H](O)[C@@H](CO)O2)c(=O)[nH]c1=O | 0.79 |
| C=CCc1cn([C@H]2C[C@H](O)[C@@H](CO)O2)c(=O)[nH]c1=O | 0.76 |
| N#Cc1cn([C@H]2C[C@H](O)[C@@H](CO)O2)c(=O)[nH]c1=O | 0.74 |
